Screening data: PubChem, Broad Institute
In the library only some 1.4% were active in any assay of this set; here they are far more common.
ERp5 inh: inhibitors of human ERp5. ERp5 insulin aggregation, absorbance 650 nm, 90 min. inhibition, % at 9.99 µM. 350,000 tested, 0.05% active. AID 651711;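 active = mean replicate inhibition above about 25%, with every replicate also reaching it, limit read from the data, passing the limit was not always enough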
FN deposit inh: fibronectin deposition inhibition. AH1F fibroblasts, Alexa488-fibronectin deposition fluorescence, overnight. AID 743247. inhibition, % at 12.6 µM. 350,000 tested, 0.086% active;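 active = mean inhibition across replicates of 30% or more, regardless of how many single replicates reach that level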
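Assay system: AH1F fibroblasts assembling fluorescent fibronectin matrix; Amount: 10000 AH1F cells per well; Buffer or medium: DMEM, 2% serum; Probe or stimulus: Alexa488-fibronectin, 24 nM final in well; Doses: single compound dose, delivered by pin transfer; Incubation: 1 h adhesion, overnight exposure; Measured by: fluorescence 485/525 nm; Read-out: fibronectin deposition inhibition.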
PDI turbidity: blocks human protein disulfide isomerase activity; P07237; PDI insulin aggregation turbidity, A650, 90 min; inhibition, % at 10 µM; 350,000 tested, 0.052% active;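 active = mean inhibition across replicates of 30% or more, whatever share of single replicates reach that level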
Target sequence (P07237 whole entry, looked up): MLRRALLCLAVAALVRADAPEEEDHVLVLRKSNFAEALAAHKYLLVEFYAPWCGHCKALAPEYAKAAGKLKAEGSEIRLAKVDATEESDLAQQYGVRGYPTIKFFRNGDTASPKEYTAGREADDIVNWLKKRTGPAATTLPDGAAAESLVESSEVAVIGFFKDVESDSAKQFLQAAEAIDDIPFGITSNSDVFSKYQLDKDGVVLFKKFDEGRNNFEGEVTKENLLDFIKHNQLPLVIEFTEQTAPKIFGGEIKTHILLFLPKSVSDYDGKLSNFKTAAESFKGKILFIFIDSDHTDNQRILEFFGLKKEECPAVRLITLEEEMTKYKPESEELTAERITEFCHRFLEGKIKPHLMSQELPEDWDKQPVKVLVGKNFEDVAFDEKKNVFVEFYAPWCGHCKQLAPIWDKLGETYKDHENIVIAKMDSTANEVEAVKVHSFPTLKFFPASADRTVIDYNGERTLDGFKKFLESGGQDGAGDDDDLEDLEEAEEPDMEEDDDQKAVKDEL
GSIS activator: primary screen for activators of insulin secretion dependent on glucose, INS-1E cells, GLuc reporter luminescence | INS-1E GLuc reporter insulin secretion, 2-3 h | activation, % at 16.6 µM | 370,000 tested, 0.61% active;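 active = lowest replicate activation of at least 40%, so every replicate reaches that level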
Env fusion inh: HIV envelope-mediated fusion inhibition | AID 651610 | inhibition, % at 12.3 µM | HeLa-JRFL Env/CEM21 cell fusion, luciferase | 360,000 tested, 1.1% active;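 active = mean replicate inhibition score of at least 50 and every replicate individually at or above 50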
Each line names hits and unclear results; the compound was inactive in the other large screens; [ ] = dose if it differs, or a comment.

OCC[C@@H]1C[C@@H](O)[C@H](O)[C@]2(OCc3ccccc32)O1	Env fusion inh 68.8
O=S(=O)(N1CCCCC1)N1CCN(CC(O)COc2ccc3cc(Br)ccc3c2)CC1 (stereo not given)	Env fusion inh 63.0 (no result: ERp5 inh)
COC(=O)c1ccc(CC2(C)C(=O)Nc3ccc(-c4cccc(C(F)(F)F)c4)cc32)o1 (stereo not given)	Env fusion inh 65
CNC(=O)C1CCC(=O)N1Cc1ccccc1Cl (stereo not given)	none (no result: ERp5 inh)
Cc1noc(C)c1NC(=O)Nc1ccc2c(c1)C(=O)N([C@@H](C)CO)C[C@H](C)[C@@H](CN(C)S(=O)(=O)c1cn(C)cn1)OCCCC[C@@H](C)O2	none (no result: FN deposit inh, PDI turbidity)
COc1cc(CNC(C)(C)CO)cc(Br)c1OCc1ccc(Cl)cc1Cl	GSIS activator 176.1
O=C(Cc1ccc(Cl)cc1Cl)Nc1ccncc1Cl	none (no result: Env fusion inh)
CO[C@@H]1CN(C)C(=O)c2cc(NS(=O)(=O)c3ccccc3)ccc2OC[C@@H](C)NC[C@@H]1C	none (no result: PDI turbidity, Env fusion inh)
COc1ccccc1C#Cc1ccc2c(c1)O[C@@H](CN(C)Cc1ccncc1)[C@@H](C)CN([C@@H](C)CO)S2(=O)=O	Env fusion inh 46[16.7 µM] (no result: FN deposit inh, PDI turbidity)
Clc1ccc(-c2ccnc(Oc3ccc4ccccc4c3)n2)cc1	GSIS activator 114 (no result: ERp5 inh, FN deposit inh, Env fusion inh)
COc1ccc(S(=O)(=O)Nc2ccc3c(c2)CC(=O)N([C@@H](C)CO)C[C@H](C)[C@H](CN(C)C(=O)Nc2ccccc2)O3)cc1	none (no result: FN deposit inh, PDI turbidity)
C=C(C)CSc1cc(C)nc2c(-c3ccccc3)c(C)nn12	Env fusion inh 61.1
COC(=O)C[C@@H]1CC[C@H]2[C@H](COc3ccc(NS(=O)(=O)c4ccc(C)cc4)cc3C(=O)N2C)O1	none (no result: PDI turbidity)
CC1=CC(=O)N(c2cccc(C(F)(F)F)c2)C1c1ccc(Cl)cc1 (stereo not given)	Env fusion inh 65.8 (no result: ERp5 inh)
COC(=O)c1sccc1NC(=O)c1cccs1	none
COc1ccccc1NC(=S)Nc1cccc2cnccc12	Env fusion inh 58.3 (no result: GSIS activator)
Cn1c(SCc2nc(-c3ccccc3)no2)nnc1-c1cccs1	none (no result: ERp5 inh, GSIS activator)
COc1ccc(/C=C/C(=O)Nc2sc3c(c2C(=O)NCc2cccnc2)CCCC3)cc1	none
Clc1ccc(-c2ccnc(Oc3cc(Cl)ccc3Cl)n2)cc1	GSIS activator 85 (no result: ERp5 inh, FN deposit inh, Env fusion inh)
O=C(/C=C/c1cccc(Cl)c1)c1ccc([N+](=O)[O-])o1	FN deposit inh 59, Env fusion inh inconclusive
COc1ccc(-c2ccc(C#N)c(SCC(=O)NC3CC3)n2)cc1OC	none (no result: GSIS activator)
Cc1ccc(NC(=O)Nc2ccc(C(=O)N3CCOCC3)cc2)cc1	none (no result: ERp5 inh, GSIS activator)
COc1cccc(CN2CC(C(=O)N(C)Cc3nc4ccc(F)cc4[nH]3)CCC2=O)c1 (stereo not given)	none
O=C1/C(=C\c2ccccc2)CN(C(=O)CCN2CCCCC2)C/C1=C/c1ccccc1	none
COCCNC(=O)C[C@@H]1C[C@H]2c3cc(NS(C)(=O)=O)ccc3O[C@H]2[C@H](CO)O1	none (no result: PDI turbidity)
CC(/C=C/C=C/c1ccccc1)=N/NC(=O)CNc1ccccc1C	GSIS activator 135.6 (no result: ERp5 inh)
C[C@H]1CN([C@@H](C)CO)C(=O)CCCn2cc(nn2)CO[C@@H]1CN(C)Cc1cccc(C(F)(F)F)c1	ERp5 inh 44.4 (no result: PDI turbidity)
COc1ccc(NC(=O)N2CCCCN3[C@H](CO)[C@@H](c4ccc(-c5ccccc5F)cc4)[C@@H]3C2)cc1	none (no result: PDI turbidity, Env fusion inh)
CCCCCCCCN1C(=O)[C@H](CC(=O)N2CCCC2)C[C@@]2(C(=O)OCC)CCCC=C12	none (no result: FN deposit inh, PDI turbidity)
COc1ccc(NC(=O)NCCN2CCc3ccccc3C2)cc1	none (no result: ERp5 inh, FN deposit inh, Env fusion inh)
COc1ccccc1CN1C(=O)CN(C2CCCCCC2)C(=O)C1c1ccc(F)cc1 (stereo not given)	Env fusion inh 81.7 (no result: ERp5 inh)
COc1ccc(N2C(=O)N3[C@H](c4ccc(Cl)cc4)[C@@H]4C(=O)N(C5CCCCC5)C(=O)[C@@H]4[C@]3(Cc3ccc(Cl)cc3)C2=O)cc1	Env fusion inh 87.7
O=C(C[C@H]1CC[C@@H]2[C@H](COC[C@@H](O)CN2C(=O)c2ccncc2)O1)Nc1ccc(-c2ccccc2)cc1	none (no result: PDI turbidity, Env fusion inh)
C[C@@H]1CN([C@H](C)CO)C(=O)c2cc(NS(=O)(=O)c3cccs3)ccc2O[C@@H]1CN(C)Cc1ccncc1	none (no result: FN deposit inh, PDI turbidity, Env fusion inh)
CCC(=O)N(C)C[C@@H]1Oc2cc(/C=C/c3ccccc3)ccc2S(=O)(=O)N([C@H](C)CO)C[C@@H]1C	none (no result: PDI turbidity)
Cc1cccc(C(=O)OCC(=O)NCc2ccco2)c1	Env fusion inh 65.9
CCC(=O)N[C@@H]1CC[C@@H](CC(=O)NCc2ccc(OC)cc2)O[C@H]1CO	none (no result: FN deposit inh, PDI turbidity)
Nc1cc(=O)[nH]c(SCCSc2cc(Cl)ccc2Cl)n1	Env fusion inh 69.2
CCOc1ccc(N(C)S(=O)(=O)c2ccc(C)c(C(=O)OCC(=O)c3c[nH]c4ccccc34)c2)cc1	Env fusion inh 58.2
